Bioassay records deposited in PubChem by several laboratories.
Hits are enriched below; roughly 8.4% of the tested compounds scored in any of these assays.
PostGolgi ctrl = growth of the yeast control strain, post-Golgi counter-screen. efflux-deficient yeast background strain, growth absorbance A615, 16 h. inhibition, % at 10 µM. hit rate 5% among 98,000
tolC growth inh = blocks growth of E. coli BW25113 tolC mutant. OD615. growth inhibition, % at 10 µM (by protocol). hit rate 2.2% among 65,000. AID 573;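 active = growth inhibition at or above a cutoff equal to the mean over every tested compound plus 3 SD, cut at about 60% in these data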;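 also: growth measured after 20 h incubation at 37 °C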
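System: E. coli ΔtolC::kan strain BW25113; Buffer or medium: LB broth supplemented with 50 µg/mL kanamycin; Compound: 10 µM final, single dose; Incubation: bacterial growth with compound for 20 h at 37 °C; Signal: A615 absorbance measurement; Evaluation: growth inhibition in percent.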
PostGolgi yeast = growth inhibition of a yeast mutant, post-Golgi transport screen. post-Golgi transport phenotypic cell assay. inhibition, % at 10 µM. hit rate 0.9% among 98,000;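 also: yeast cells grown in 1536-well plates; yeast grown about 18 h at 30C before absorbance read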
Cav32 inh = inhibitors of human Cav3.2 T-type calcium channel; Cav3.2-expressing cells, Fluo-4 calcium fluorescence FDSS; stronger effect = lower value; O95180; B-score at 10 µM; hit rate 4% among 100,000;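 active = single-dose well whose peak fluorescence ratio is a statistical outlier from its plate by either plate-standardised score or position-corrected B-score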
E coli WT exp = E. coli BW25113 growth inhibition, expanded screen; OD600 absorbance; growth inhibition, % at 100 µM; hit rate 0.15% among 98,000; AID 710;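 active = growth inhibition above about 50% at one test dose, limit read from the data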;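 also: growth measured after 20 h incubation at 37 °C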
An asterisk follows results filed as active; / = not tested or not shown. Rule as the data show it, unless noted: active = inhibition above about 30%; inactive = the rest.

SMILES	PostGolgi ctrl	tolC growth inh	PostGolgi yeast	Cav32 inh	E coli WT exp
O=C(Nc1ccccc1C(=O)OCC(=O)N1CCc2ccccc2C1)c1ccco1	32.4*	34.1	1.4	-1.58	-24.0
COc1ccc(NC(=O)C2CCCCN2CC(=O)OCc2ccccc2)cc1OC (configuration not stated)	-3.5	-5.6	18.0	-0.666	8.0
CC1(C)CC(=O)C=C(NCCN2CCN(C(=O)Nc3ccc(Cl)c(Cl)c3)CC2)C1	4.3	60.8*	-3.0	0.691	14.0
CCOC(=O)c1cccc(NC(=O)Cn2c(CC(=O)NC)nc3ccccc32)c1	7.0	-4.0	-1.4	0.0367	1.0
OCc1nc2ccccc2n1CCCOc1ccc(Br)cc1	45.2*	67.0*	0.8	-1.65	9.0
O=C(c1ccc(-c2nnc(Nc3ccccc3)c3ccccc23)cc1)N1C[C@H]2C[C@H](C1)c1cccc(=O)n1C2	8.6	/	-6.8	0.442	2.0
Fc1ccc(COc2ccc(Br)cc2CNCc2ccncc2)cc1	93.8*	/	103.2*	-1.63	27.0
O=S(=O)(Nc1ccccc1)c1ccc(Oc2ncc(C(F)(F)F)cc2Cl)cc1	58.8*	/	11.6	0.297	-2.0
CCOC(=O)c1c(C)n(C)c2ccc(OCCN(C)C)cc12	10.7	/	2.7	/	-2.0
CCOc1cc(-c2cc(-c3ccc(C)cc3)nc(N)c2C#N)ccc1O	5.9	/	-3.5	0.545	2.0
Cc1ccc(NC(=O)c2cnn(-c3ccccc3)c2NC(=O)c2ccco2)cc1C	12.4	5.5	0.9	-0.987	-12.0
CCOC(=O)C(NCc1ccco1)(NC(=O)c1ccccc1)C(F)(F)F (configuration not stated)	-2.0	/	13.0	1.12	-5.0
CCN1C(=O)S/C(=C\c2ccc(N3CCOCC3)cc2C)C1=O	35.3*	/	8.3	-1.31	-4.0
COC(=O)c1c(NC(=O)c2ccoc2C)sc2c1CCC2	7.8	-0.5	8.0	-0.575	-12.0
CCn1c(CNC(=O)c2cccc(C)c2)nc2ccccc21	15.8	23.2	7.8	0.212	8.0
CCOc1ncccc1C(=O)OCC(=O)N1CC(=O)Nc2ccccc21	4.1	-8.5	-2.0	0.2	-8.0
CCCn1c(CCC(=O)O)ccc1-c1cccs1	3.9	13.6	3.0	0.386	4.0
Cc1nc(-c2cccc(NS(=O)(=O)c3cccc4ccccc34)c2)cs1	62.5*	/	-3.7	-3.56	0.0
O=C1c2ccccc2C(Nc2ccc3c(c2)OCCO3)N1Cc1ccccc1 (configuration not stated)	12.1	28.1	-14.3	-6.19*	-8.0
O=C(NNC1=C(C(=O)C(F)(F)F)CCC1)c1ccc(Cl)cc1	2.7	/	0.2	-2.45	17.0
CC(C)N(Cc1nc(-c2ccccc2)no1)C(=O)CSc1ccccc1	26.3	60.3	-6.6	-4.24*	-5.0
Cc1ccc(NC(=O)c2cc(N3C(=O)C4CC=CCC4C3=O)ccc2N2CCOCC2)cc1Cl (configuration not stated)	7.6	/	0.7	-1.48	-4.0
COc1ccc(CNS(=O)(=O)c2cccc(S(=O)(=O)N3CCOCC3)c2)cc1	4.1	/	14.9	-4.41*	-1.0
c1ccc(-c2n[nH]c3c2CCC3)cc1	5.2	31.4	-5.6	2.43	17.0
O=C(N/N=C/c1cccc(Oc2ccccc2)c1)c1ccccc1Br	33.4*	/	-3.5	-2.78	-8.0
SMILES	PostGolgi ctrl	tolC growth inh	PostGolgi yeast	Cav32 inh	E coli WT exp
CN(CC(=O)Nc1nc2ccccc2s1)S(=O)(=O)c1ccc(Br)cc1	4.1	/	-4.7	-3.34	-10.0
Cc1cc(C)c2nc(C(F)(F)F)c(C#N)c(N)c2c1	26.4	/	-0.7	1.66	-2.0
CN(C)S(=O)(=O)c1cccc(C(=O)Nc2cc(Cl)cc(Cl)c2)c1	15.5	/	-1.9	-0.683	-5.0
O=C(C1COc2ccccc2O1)N1CCc2ccccc21 (configuration not stated)	3.5	0.7	4.2	0.211	3.0
Cc1onc(-c2ccccc2Cl)c1C(=O)N(Cc1nc(-c2ccccc2)no1)C1CCCCC1	8.2	/	-2.2	-3.5	-8.0
OC(CN1CCN(c2ccccn2)CC1)Cn1c2ccc(Cl)cc2c2cc(Cl)ccc21 (configuration not stated)	96.8*	/	96.6*	-1.45	-4.0
Cc1ccc(-n2nnnc2SCC(=O)c2cc(C)n(CC3CCCO3)c2C)cc1 (configuration not stated)	/	12.4	/	-1.49	/
CC(OC(=O)C1CCN(S(=O)(=O)c2ccc(Cl)cc2)CC1)C(=O)N1CCc2ccccc21 (configuration not stated)	22.6	/	7.7	-4.65*	-14.0
COc1cccc(N(CC(=O)NCCSc2ccc(Cl)cc2)S(C)(=O)=O)c1	13.1	/	1.0	-5.54*	-6.0
CNC(=S)N(Cc1ccc2c(c1)OCO2)C1CC(=O)N(c2ccc(F)cc2)C1=O (configuration not stated)	-1.9	/	0.0	-3.96*	1.0
C=C(C)Cn1c(CCNC(=O)C(C)C)nc2ccccc21	40.9*	-8.6	-5.7	1.33	7.0
COC(=O)c1cc2sc(Cl)cc2n1CC(=O)N1CCCc2ccccc21	36.1*	24.8	-8.4	-2.69	-17.0
CCOC(=O)c1ccc(NS(=O)(=O)c2cnc[nH]2)cc1	-2.8	-24.9	7.1	-0.346	9.0
Cc1ccc(N(C(=O)C2CCCO2)C2C=CS(=O)(=O)C2)cc1Cl (configuration not stated)	1.9	-6.9	1.9	1.32	-1.0
CC(c1ccco1)N(C(=O)CSc1ccc(Br)cc1)c1ccccn1 (configuration not stated)	13.0	20.1	-3.3	-4.54*	-1.0
CC(/C=N/n1c(C2CCCCC2)n[nH]c1=S)=C\c1ccccc1	44.2*	/	4.2	-0.592	1.0
CCN(c1nc(C)cc(OC)n1)S(=O)(=O)c1ccccc1	27.6	/	0.0	0.0136	4.0
Cc1cccc(-n2c(C)cc(/C=N/NC(=O)c3cccc([N+](=O)[O-])c3C)c2C)c1	25.3	/	11.0	-3.7*	-8.0
Cc1ccc(C(=O)O/N=C2\CCCc3ccccc32)cc1	37.8*	/	-2.3	0.0605	0.0
CCOc1cc(N(CC)CC)ccc1/C=C(/C#N)c1nc2ccccc2[nH]1	49.9*	/	12.2	/	-9.0
Cc1cc(S(=O)(=O)N2CCN(c3ccccc3C)CC2)ccc1F	30.1*	63.9*	-8.9	-2.17	-14.0
CCCC(=O)Nc1ccccc1NC(=O)CN(C)S(=O)(=O)c1ccccc1	4.6	4.6	0.2	0.307	6.0
COc1cccc(CN(Cc2ccco2)C(c2ccc(F)cc2)c2nnnn2C(C)(C)C)c1 (configuration not stated)	3.4	7.0	-2.8	-1.76	-1.0
CCC(C)(C)n1nnnc1CN1CCN(C(c2ccccc2)c2ccccc2)CC1	/	/	/	-3.42*	/
O=C1CC(N2CCN(C3CC(=O)N(CCc4ccccc4)C3=O)CC2)C(=O)N1CCc1ccccc1 (configuration not stated)	46.7*	1.0	-1.9	1.08	-12.0
CCN(CC(=O)NCc1cccs1)S(=O)(=O)c1ccc(C(C)C)cc1	21.6	/	-5.9	-4*	11.0
